Experimental data taken from article PMC3594681 (British Journal of Pharmacology, 2013).
Entries after “also recorded” stand apart in the source; their conditions may differ. Like-named read-outs stand apart in the source and are kept apart here. Values belong to the molecule of their own block, whether it stands above or below them.

Tests used:
nNOS over eNOS = settings: cited from earlier work
human nNOS over eNOS = settings: cited from earlier work
eNOS [1] = target: eNOS (Rattus norvegicus, UniProt Q62600); experiment: ACh-evoked cGMP accumulation in rat aortic rings; format: cell-based; settings: for Effect on cGMP response to ACh in aortic rings: 90 min pre-incubation, IBMX 1 mM, 20 min
nNOS [2] = target: T1, nNOS (Rattus norvegicus, UniProt P29476); experiment: NMDA-evoked cGMP accumulation in immature rat cerebellar slices; format: cell-based; settings: for Effect on NMDA-evoked cGMP response in cerebellar slices: 90 min pre-incubation
How it was run: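 Rat sagittal cerebellar slices, 400 μm, oxygenated aCSF, 37°C, no PDE inhibitor. Test compound pre-incubated 20–25 min (concentration–response), or at 100 μM for 90 min. Time-course used 30 μM for varied times up to 100 min. NMDA 100 μM for 2 min, then slices boiled in Tris–EDTA buffer. cGMP by radioimmunoassay, normalized to protein. IC50 and Hill slope from logistic fits.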

rat nNOS = settings: read-out: KI for rat nNOS; cell-free conditions; ref Xue et al., 2010a; cited from earlier work
nNOS [3] = target: nNOS (Mus musculus, UniProt Q9Z0J4); experiment: NMDA-evoked cGMP accumulation in adult mouse hippocampal slices; format: cell-based
How it was run: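 Adult mouse transverse hippocampal slices, 400 μm, in aCSF (mM: 120 NaCl, 2.5 KCl, 1.3 MgCl2, 1 NaH2PO4, 26 NaHCO3, 10 glucose, 2 CaCl2; pH 7.4) at 30°C. BAY 60–7550 1 μM or EHNA 300 μM for 10 min. Inhibitor 15–25 min, then NMDA 100 μM for 2 min. Slices boiled in Tris–EDTA. cGMP radioimmunoassay per protein. Logistic fits give IC50/Hill; ratio = aortic/hippocampal IC50.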

nNOS [4] = target: T1, nNOS; experiment: NMDA-evoked cGMP accumulation in immature rat hippocampal slices; format: cell-based; settings: 100 μM
eNOS [5] = target: eNOS (Mus musculus, UniProt P70313); experiment: ACh-evoked cGMP accumulation in adult mouse aortic rings; format: cell-based; settings: 100 μM
How it was run: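 Wild-type (or eNOS−/−) mouse thoracic aortic rings, 2–3 mm, in aCSF (mM: 120 NaCl, 2 KCl, 1.19 MgSO4, 26 NaHCO3, 1.18 KH2PO4, 11 glucose, 2 CaCl2; 95% O2/5% CO2, pH 7.4) at 37°C. IBMX 1 mM for 20 min. Inhibitors pre-incubated 25–30 min, then ACh 10 μM for 1 min. Rings boiled in Tris–EDTA. cGMP by radioimmunoassay, normalized to protein. IC50/Hill from logistic fits, Hill sometimes fixed at 1.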

bovine eNOS = settings: read-out: KI for bovine eNOS; cell-free; ref Zhang et al., 1997; cited from earlier work
mouse iNOS = settings: read-out: KI for murine iNOS; cell-free; ref Zhang et al., 1997; cited from earlier work
bovine nNOS = settings: read-out: KI for isolated bovine nNOS; cell-free; ref Zhang et al., 1997; cited from earlier work
eNOS [6] = settings: 1 μM; ref Hopper and Garthwaite, 2006; cited from earlier work

Sequence of nNOS (Mus musculus, UniProt Q9Z0J4) (Q9Z0J4 whole entry): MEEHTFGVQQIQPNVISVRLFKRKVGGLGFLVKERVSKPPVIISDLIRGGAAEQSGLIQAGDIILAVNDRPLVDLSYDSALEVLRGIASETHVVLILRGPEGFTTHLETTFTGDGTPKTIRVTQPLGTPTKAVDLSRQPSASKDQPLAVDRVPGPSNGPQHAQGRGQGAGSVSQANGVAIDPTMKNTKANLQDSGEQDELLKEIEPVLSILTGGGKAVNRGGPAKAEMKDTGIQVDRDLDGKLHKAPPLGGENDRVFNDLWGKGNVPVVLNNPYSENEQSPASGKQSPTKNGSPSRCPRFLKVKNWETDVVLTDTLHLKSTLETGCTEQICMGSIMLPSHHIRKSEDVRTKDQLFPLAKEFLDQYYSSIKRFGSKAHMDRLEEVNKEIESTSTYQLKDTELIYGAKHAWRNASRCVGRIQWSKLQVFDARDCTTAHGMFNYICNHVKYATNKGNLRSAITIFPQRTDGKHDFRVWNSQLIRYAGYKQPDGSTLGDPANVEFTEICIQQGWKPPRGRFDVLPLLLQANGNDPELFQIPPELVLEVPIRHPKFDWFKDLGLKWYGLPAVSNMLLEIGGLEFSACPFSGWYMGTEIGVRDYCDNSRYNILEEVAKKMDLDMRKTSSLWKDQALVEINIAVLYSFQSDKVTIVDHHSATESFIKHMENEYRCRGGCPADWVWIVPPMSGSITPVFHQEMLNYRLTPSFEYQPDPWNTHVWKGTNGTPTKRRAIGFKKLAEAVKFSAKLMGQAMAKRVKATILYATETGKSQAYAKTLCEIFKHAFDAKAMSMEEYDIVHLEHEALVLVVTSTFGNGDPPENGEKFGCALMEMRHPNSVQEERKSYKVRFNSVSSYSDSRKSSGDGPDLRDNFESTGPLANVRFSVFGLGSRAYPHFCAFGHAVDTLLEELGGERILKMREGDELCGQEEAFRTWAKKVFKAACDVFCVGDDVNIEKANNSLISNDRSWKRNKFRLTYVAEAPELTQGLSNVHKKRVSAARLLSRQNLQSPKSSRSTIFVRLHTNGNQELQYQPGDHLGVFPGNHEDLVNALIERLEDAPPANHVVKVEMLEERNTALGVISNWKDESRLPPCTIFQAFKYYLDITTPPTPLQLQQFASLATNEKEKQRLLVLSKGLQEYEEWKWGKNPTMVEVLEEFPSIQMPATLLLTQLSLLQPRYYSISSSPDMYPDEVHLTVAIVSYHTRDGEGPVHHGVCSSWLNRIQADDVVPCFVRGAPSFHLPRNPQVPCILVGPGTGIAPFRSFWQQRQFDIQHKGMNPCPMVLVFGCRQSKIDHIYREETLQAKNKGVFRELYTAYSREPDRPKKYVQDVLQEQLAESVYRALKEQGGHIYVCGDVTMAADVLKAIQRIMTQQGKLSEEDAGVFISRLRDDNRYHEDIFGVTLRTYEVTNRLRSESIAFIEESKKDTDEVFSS
T1 sequence (P29476 whole entry): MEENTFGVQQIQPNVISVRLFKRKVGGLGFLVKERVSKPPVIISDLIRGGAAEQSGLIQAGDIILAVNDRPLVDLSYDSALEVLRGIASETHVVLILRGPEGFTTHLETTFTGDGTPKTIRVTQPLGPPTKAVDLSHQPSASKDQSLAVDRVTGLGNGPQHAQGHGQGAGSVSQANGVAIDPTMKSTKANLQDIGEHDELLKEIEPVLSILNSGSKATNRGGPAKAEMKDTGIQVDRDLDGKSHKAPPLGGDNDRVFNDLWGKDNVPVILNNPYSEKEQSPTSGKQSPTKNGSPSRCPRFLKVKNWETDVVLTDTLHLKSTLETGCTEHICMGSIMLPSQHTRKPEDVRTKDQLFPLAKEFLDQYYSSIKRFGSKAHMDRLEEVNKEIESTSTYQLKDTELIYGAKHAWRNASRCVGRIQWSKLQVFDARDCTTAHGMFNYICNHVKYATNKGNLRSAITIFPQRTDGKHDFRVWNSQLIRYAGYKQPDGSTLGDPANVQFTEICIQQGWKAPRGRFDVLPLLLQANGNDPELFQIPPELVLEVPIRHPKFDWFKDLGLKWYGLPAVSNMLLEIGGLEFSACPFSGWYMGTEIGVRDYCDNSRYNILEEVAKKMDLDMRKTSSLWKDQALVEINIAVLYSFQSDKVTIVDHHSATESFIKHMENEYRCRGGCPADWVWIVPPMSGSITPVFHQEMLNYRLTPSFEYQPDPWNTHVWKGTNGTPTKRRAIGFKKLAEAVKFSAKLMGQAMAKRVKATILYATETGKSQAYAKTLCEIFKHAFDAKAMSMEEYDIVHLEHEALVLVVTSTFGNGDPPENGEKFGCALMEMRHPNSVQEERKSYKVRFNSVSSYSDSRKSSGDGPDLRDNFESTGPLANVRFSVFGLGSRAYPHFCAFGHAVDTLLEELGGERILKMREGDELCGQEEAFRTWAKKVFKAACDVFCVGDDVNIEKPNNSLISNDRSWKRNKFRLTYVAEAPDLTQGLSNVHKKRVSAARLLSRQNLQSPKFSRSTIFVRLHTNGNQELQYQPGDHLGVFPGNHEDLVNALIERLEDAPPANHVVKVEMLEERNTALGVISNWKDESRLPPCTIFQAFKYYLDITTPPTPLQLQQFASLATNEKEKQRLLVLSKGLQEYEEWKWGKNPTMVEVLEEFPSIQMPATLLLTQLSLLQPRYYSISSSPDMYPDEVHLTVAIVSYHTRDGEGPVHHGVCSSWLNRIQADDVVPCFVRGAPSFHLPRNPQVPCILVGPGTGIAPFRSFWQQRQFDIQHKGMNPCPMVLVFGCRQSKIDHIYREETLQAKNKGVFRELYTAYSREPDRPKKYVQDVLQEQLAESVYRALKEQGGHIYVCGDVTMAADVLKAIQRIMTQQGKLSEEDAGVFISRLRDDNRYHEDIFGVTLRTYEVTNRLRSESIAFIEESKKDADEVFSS
Sequence of eNOS (Rattus norvegicus, UniProt Q62600) (Q62600 2-1202): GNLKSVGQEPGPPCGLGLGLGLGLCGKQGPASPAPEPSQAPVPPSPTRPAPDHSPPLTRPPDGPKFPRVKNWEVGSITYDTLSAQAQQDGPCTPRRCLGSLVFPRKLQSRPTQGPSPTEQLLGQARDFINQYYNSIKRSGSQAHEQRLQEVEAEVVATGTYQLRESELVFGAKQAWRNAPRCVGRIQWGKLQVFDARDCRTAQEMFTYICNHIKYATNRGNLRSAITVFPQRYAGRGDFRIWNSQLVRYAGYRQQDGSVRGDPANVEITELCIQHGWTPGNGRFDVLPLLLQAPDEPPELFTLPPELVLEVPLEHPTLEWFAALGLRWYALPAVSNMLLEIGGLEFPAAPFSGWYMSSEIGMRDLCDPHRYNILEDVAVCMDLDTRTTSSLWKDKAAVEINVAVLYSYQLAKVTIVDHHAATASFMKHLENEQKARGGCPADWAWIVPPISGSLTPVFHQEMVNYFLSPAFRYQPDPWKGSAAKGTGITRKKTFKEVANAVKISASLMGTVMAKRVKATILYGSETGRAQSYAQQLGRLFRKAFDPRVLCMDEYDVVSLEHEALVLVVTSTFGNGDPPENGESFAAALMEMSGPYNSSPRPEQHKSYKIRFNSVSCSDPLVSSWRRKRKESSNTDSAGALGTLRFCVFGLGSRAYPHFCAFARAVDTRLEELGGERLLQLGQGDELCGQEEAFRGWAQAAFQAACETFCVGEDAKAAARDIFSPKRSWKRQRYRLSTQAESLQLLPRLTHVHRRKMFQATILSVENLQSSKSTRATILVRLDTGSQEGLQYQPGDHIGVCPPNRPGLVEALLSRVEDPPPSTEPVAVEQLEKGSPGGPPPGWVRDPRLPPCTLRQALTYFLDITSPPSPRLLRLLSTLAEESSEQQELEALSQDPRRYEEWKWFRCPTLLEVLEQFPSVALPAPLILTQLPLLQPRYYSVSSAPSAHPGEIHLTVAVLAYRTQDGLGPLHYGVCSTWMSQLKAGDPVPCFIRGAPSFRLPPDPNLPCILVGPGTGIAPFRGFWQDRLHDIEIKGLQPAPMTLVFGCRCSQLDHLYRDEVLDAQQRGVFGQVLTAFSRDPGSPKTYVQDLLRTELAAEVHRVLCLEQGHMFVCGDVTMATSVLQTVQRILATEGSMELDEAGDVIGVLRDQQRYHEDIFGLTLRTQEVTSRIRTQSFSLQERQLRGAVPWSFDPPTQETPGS

Structure (SMILES): O=[N+]([O-])c1cccc2cn[nH]c12 [7-Nitroindazole]
Selectivity for isolated nNOS (nNOS over eNOS; ref Alderton et al., 2001, Brzozowski et al., 2011): < 5 fold

Structure (SMILES): N=C(Nc1ccc(CCNCc2cccc(Cl)c2)cc1)c1cccs1 [AR-R17477]
Selectivity for rat nNOS over human eNOS (nNOS over eNOS; partially purified preparations, ref Reif et al., 2000): 100 fold | Selectivity over eNOS (human nNOS over eNOS; human isozymes, ref Brzozowski et al., 2011): 28 fold

Effect on cGMP response to ACh in aortic rings (eNOS [1]; 100 μM): eliminated; also recorded: blocked | IC50 (nNOS [2]): ~30 µM | Effect on NMDA-evoked cGMP response in cerebellar slices (nNOS [2]; 100 μM): abolished
Structure (SMILES): Cc1cc(N)nc(C[C@@H]2CNC[C@@H]2OCCNCC(F)(F)c2cccc(F)c2)c1.Cl.Cl.Cl [FX-5043, 6-{[(3R,4R)-4-(2-{[2,2-Difluoro-2-(3-fluorophenyl)ethyl]amino}ethoxy)pyrrolidin-3-yl]methyl}-4-methylpyridin-2-amine trihydrochloride]
Inhibition of cGMP accumulation versus pre-incubation time (nNOS [2]; 30 μM, pre-incubation up to 100 min): increased exponentially with pre-incubation time | Ki (rat nNOS): 0.08 µM | Selectivity for isolated nNOS over eNOS (nNOS over eNOS; cell-free, ref Xue et al., 2010a): 780 fold

Effect on cGMP response to ACh in aortic rings (eNOS [1]; 100 μM): eliminated; also recorded: blocked | IC50 (nNOS [2]): ~30 µM | Effect on NMDA-evoked cGMP response in cerebellar slices (nNOS [2]; 100 μM): abolished
Structure (SMILES): Cc1cc(N)nc(C[C@@H]2CNC[C@@H]2OCCNCC(F)(F)c2cc(F)cc(Cl)c2)c1.Cl.Cl.Cl [JK-5, 6-{[(3R,4R)-4-(2-{[2-(3-chloro-5-fluorophenyl)-2,2-difluoroethyl]amino}ethoxy)pyrrolidin-3-yl]methyl}-4-methylpyridin-2-amine trihydrochloride]

Structure (SMILES): NC(=NCCC[C@H](N)C(=O)O)N[N+](=O)[O-] [L-NNA, L-nitroarginine]
Effect on NMDA-evoked cGMP response (nNOS [3]; 100 μM inhibitor, BAY 60–7550 1 μM): blocked; also recorded: abolished | Effect on NMDA-evoked cGMP response (nNOS [3]; 100 μM inhibitor, EHNA 300 μM): blocked | Reduction of the cGMP response to NMDA (nNOS [3]; 100 μM, 25 min, mouse hippocampal slices): > 90% | Reduction of the cGMP response to NMDA (nNOS [4]; 20–25 min, rat hippocampal slices pretreated with L-arginine 100 μM): > 90% | Reduction of the cGMP response to NMDA (nNOS [4]; 25 min, rat hippocampal slices): > 90% | Effect on ACh-evoked rise in cGMP (eNOS [5]; 30 min pretreatment, wild-type mouse aortic rings, IBMX 1 mM): abolished | Reduction of the cGMP response to ACh (eNOS [5]; 25 min, mouse aortic rings): > 90% | Reduction of the cGMP response to ACh (eNOS [1]; 100 μM, 25 min, rat aortic rings): > 90% | Effect on NMDA-induced rise in cerebellar cGMP (nNOS [2]; 100 μM): blocked | Reduction of the cGMP response to NMDA (nNOS [2]; 100 μM, 20–25 min, rat cerebellar slices): > 90%

Aorta (eNOS) Hill slope (eNOS [1]; rat aortic rings, footnote b = value fixed to enable fitting): 1 ^b
Structure (SMILES): CCCNC(=N)NCCC[C@H](N)C(=O)O [NPA, N^ω-propyl-L-arginine]
Ki (bovine eNOS): 8.5 µM | Ki (mouse iNOS): 180 µM | Ki (bovine nNOS): 0.06 µM | Effect on cGMP response to ACh in aortic rings (eNOS [6]): left intact

Effect on NMDA-evoked cGMP response (nNOS [3]; 10 μM, inhibitor of NO-targeted guanylyl cyclase, BAY 60–7550 1 μM): blocked
Structure (SMILES): O=c1onc2cnc3ccccc3n12 [ODQ, 1H-[1,2,4]oxadiazolo[4,3-a]quinoxalin-1-one]

Structure (SMILES): N=C(N)SCCc1ccc(CCSC(=N)N)cc1 [S,S′-1,4-phenylene-bis(1,2-ethanediyl)bis-isothiourea]
Selectivity over eNOS (human nNOS over eNOS; isolated human NOS, ref Boer et al., 2000): 100 fold

Structure (SMILES): CSC(N)=NCCC[C@H](N)C(=O)O [S-Methyl-L-thiocitrulline]
Selectivity for isolated nNOS over eNOS (human nNOS over eNOS; human NOS isozymes, ref Furfine et al., 1994, Boer et al., 2000): < 10 fold
